Assay [1] is described as follows: Antiproliferative activity against human C4-2B cells assessed as inhibition of cell viability after 48 hrs by MTT reduction assay. In kind it is functional, cell-based. The following applies: LNCaP C4-2B. In short, it runs like this:
(§1)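 Cells grown in RPMI-1640 or EMEM with 10% FBS at 37 °C under 5% CO2. Seeded at 1 × 10^4 cells/well for 12 h, then exposed to a range of compound concentrations for 48 h. Viability read by MTT reduction. 5-Fluorouracil was the positive control. Each assay was repeated three times, and IC50 reported as mean ± SD.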
(In general: Tetrazolium assays rely on reduction of a dye to a coloured formazan, in cell work by metabolically active cells.)

The nature of assay [2]: Antiproliferative activity against human 786-0 cells assessed as inhibition of cell viability after 48 hrs by MTT reduction assay. Particulars: 786-0, 48 h. It is filed as functional, cell-based. In short, it runs like this:
as §1

The nature of assay [3]: Antiproliferative activity against human ACHN cells assessed as inhibition of cell viability after 48 hrs by MTT reduction assay. It is filed as functional, cell-based. In short, it runs like this: as §1
Assay [4] in a line: Antiproliferative activity against human A498 cells assessed as inhibition of cell viability after 48 hrs by MTT reduction assay. It is filed as functional, cell-based. Particulars: A498, 48 h. The method in brief:
as §1

The nature of assay [5]: Antiinflammatory activity in mouse RAW264.7 cells assessed as inhibition of LPS-induced nitric oxide production after 24 hrs by Griess assay. It is filed as functional, cell-based. Particulars: RAW264.7, 24 h. The method in brief: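 RAW 264.7 macrophages seeded at 1 × 10^6 cells/well, then incubated 24 h at 37 °C with LPS (1 μg/mL), with or without test compounds. NO measured by Griess reagent (0.1% N-(1-naphthyl)ethylenediamine plus 1% sulfanilamide in 5% H3PO4), absorbance at 540 nm. NO concentration and inhibition rate calculated from a standard curve. Hydrocortisone served as positive control.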

Assay [6] can be described thus: Antiproliferative activity against human 22Rv1 cells assessed as inhibition of cell viability after 48 hrs by MTT reduction assay. It is filed as functional, cell-based, CWR22R. Particulars: 22Rv1, 48 h. The method in brief: as §1
A short description of assay [7]: Antiproliferative activity against human A375-S2 cells assessed as inhibition of cell viability after 48 hrs by MTT reduction assay. In kind it is functional, cell-based. Particulars: A375-S2, 48 h. The method in brief: as §1

These results are taken from ChEMBL document CHEMBL3860025, “Antiproliferative and Anti-inflammatory Withanolides from Physalis angulata” (J Nat Prod, 2016).

A word on the IC50: it is the concentration needed to halve the response being measured. On to `CC(=O)O[C@H]1C=C([C@H](C)[C@H]2CC(C)=C(C)C(=O)O2)[C@@]2(C)CC[C@H]3[C@@H](C[C@@H](O)[C@@]4(O)CC=CC(=O)[C@]34C)[C@]12O`, for which the IC50 was > 10 µM in assay [1]; > 10 µM in assay [2]; > 10 µM in assay [3]; > 10 µM in assay [4]; 64.1 µM in assay [5]; > 10 µM in assay [6]. In addition, the IC50 in assay [7] is > 10 µM.

Regarding `CC1=C(C)C(=O)O[C@@H]([C@@H](C)C2=C[C@H](O)[C@]3(O)[C@@H]4C[C@@H](O)[C@@]5(O)CC=CC(=O)[C@]5(C)[C@H]4CC[C@]23C)C1`, the IC50 in assay [1] was > 10 µM; in assay [2], > 10 µM; in assay [3], > 10 µM; in assay [4] it was > 10 µM; in assay [5] it was 36.5 µM; in assay [6], > 10 µM. Moreover, the concentration for half-maximal inhibition (IC50) in assay [7] is > 10 µM.

For `CO[C@]12CC=CC(=O)[C@]1(C)[C@H]1CC[C@]3(C)C([C@H](C)[C@H]4CC(C)=C(C)C(=O)O4)=C[C@H](OC(C)=O)[C@]3(O)[C@@H]1C[C@H]2O`, the half-maximal inhibitory concentration (IC50) in assay [1] is > 10 µM; in assay [2] it was > 10 µM; in assay [3], > 10 µM; in assay [4] it was > 10 µM; in assay [5], 44.6 µM; in assay [6], > 10 µM. In assay [7], the IC50 was > 10 µM.

Take `CC(=O)O[C@H]1C[C@H]([C@H](C)[C@H]2CC(C)=C(C)C(=O)O2)[C@@]2(C)CC[C@H]3[C@@H](C[C@H]4O[C@]45CC=CC(=O)[C@]35C)[C@@]12O`: the concentration for half-maximal inhibition (IC50) came out at 0.49 µM in assay [1]; 0.39 µM in assay [2]; 0.73 µM in assay [3]; 0.71 µM in assay [4]; 1.36 µM in assay [5]; 0.9 µM in assay [6]. The IC50 in assay [7] worked out at 7.43 µM.

As to `CC(=O)O[C@H]1C[C@H]([C@H](C)[C@H]2CC(C)=C(C)C(=O)O2)[C@@]2(C)CC[C@H]3[C@@H](C[C@@H](O)[C@@]4(O)CC=CC(=O)[C@]34C)[C@@]12O`, the IC50 in assay [1] is > 10 µM; in assay [2], > 10 µM; in assay [3], > 10 µM; in assay [4], > 10 µM; in assay [5] it was 43.8 µM; in assay [6] it was > 10 µM. Also, in assay [7], the IC50 is > 10 µM.

In the case of `CO[C@@H]1C=C([C@H](C)[C@H]2CC(C)=C(C)C(=O)O2)[C@@]2(C)CC[C@H]3[C@@H](C[C@@H](O)[C@@]4(O)CC=CC(=O)[C@]34C)[C@@]12O`, the concentration for half-maximal inhibition (IC50) was > 10 µM in assay [1]; > 10 µM in assay [2]; > 10 µM in assay [3]; > 10 µM in assay [4]; 18.7 µM in assay [5]; > 10 µM in assay [6]. Further, in assay [7], the IC50 is > 10 µM.

`CC(=O)O[C@H]1C=C([C@H](C)[C@H]2CC(C)=C(C)C(=O)O2)[C@@]2(C)CC[C@H]3[C@@H](C[C@H](O)[C@]4(O)CC=CC(=O)[C@]34C)[C@@]12O`: the IC50 in assay [1] was > 10 µM; in assay [2], > 10 µM; in assay [3] it was > 10 µM; in assay [4], > 10 µM; in assay [5] it was 11.6 µM; in assay [6], > 10 µM. Also, the half-inhibitory concentration (IC50) in assay [7] is > 10 µM.

On to `CC1=C(C)C(=O)O[C@@H]([C@](C)(O)[C@H]2C[C@H](O)[C@H]3[C@@H]4C[C@@H](O)[C@@]5(O)CC=CC(=O)[C@]5(C)[C@H]4CC[C@@]32C)C1`, for which the IC50 in assay [1] was > 10 µM; in assay [2] it was > 10 µM; in assay [3] it was > 10 µM; in assay [4], > 10 µM; in assay [5] it was 71.7 µM; in assay [6] it was > 10 µM. Moreover, the half-maximal inhibitory concentration (IC50) in assay [7] was > 10 µM.

For the compound `CC(=O)O[C@H]1C[C@H]([C@H](C)[C@H]2CC(C)=C(C)C(=O)O2)[C@@]2(C)CC[C@H]3[C@@H](C[C@@H](O)[C@@]4(O)CC=CC(=O)[C@]34C)[C@H]12`, the half-inhibitory concentration (IC50) in assay [1] was > 10 µM; in assay [2], > 10 µM; in assay [3], > 10 µM; in assay [4], > 10 µM; in assay [5], 17.6 µM; in assay [6] it was 11.6 µM. For the same compound, the concentration for half-maximal inhibition (IC50) in assay [7] is > 10 µM.

For the compound `CC1=C(C)C(=O)O[C@@H]([C@@H](C)C2=C[C@@H](O)[C@]3(O)[C@@H]4C[C@@H](O)[C@@]5(O)CC=CC(=O)[C@]5(C)[C@H]4CC[C@]23C)C1`, the IC50 is > 10 µM in assay [1]; > 10 µM in assay [2]; > 10 µM in assay [3]; > 10 µM in assay [4]; 38.2 µM in assay [5]; > 10 µM in assay [6]. In addition, in assay [7], the concentration for half-maximal inhibition (IC50) is > 10 µM.

With `CC1=C(C)C(=O)O[C@@H]([C@@H](C)[C@]23O[C@H]2[C@H](O)[C@]2(O)[C@@H]4C[C@@H](O)[C@@]5(O)CC=CC(=O)[C@]5(C)[C@H]4CC[C@@]23C)C1`, the half-inhibitory concentration (IC50) is > 10 µM in assay [1]; > 10 µM in assay [2]; > 10 µM in assay [3]; > 10 µM in assay [4]; > 100 µM in assay [5]; > 10 µM in assay [6]. Also, the 50% inhibitory concentration (IC50) in assay [7] was > 10 µM.

For `CO[C@]12CC=CC(=O)[C@]1(C)[C@H]1CC[C@@]3(C)[C@@](O)([C@@H]1C[C@H]2O)[C@@H](OC(C)=O)[C@@H]1O[C@@]13[C@H](C)[C@H]1CC(C)=C(C)C(=O)O1`, the half-inhibitory concentration (IC50) in assay [1] is > 10 µM; in assay [2], > 10 µM; in assay [3], > 10 µM; in assay [4], > 10 µM; in assay [5] it was 6.36 µM; in assay [6], > 10 µM. For the same compound, the IC50 in assay [7] was > 10 µM.

For the compound `CC1=C(CO)C[C@H]([C@]2(C)OC(=O)[C@]34[C@H](O)C[C@H]5[C@@H](CC=C6CC=CC(=O)[C@@]65C)[C@]3(O)[C@H](O)C[C@H]24)OC1=O`, the 50% inhibitory concentration (IC50) in assay [1] was > 10 µM; in assay [2] it was > 10 µM; in assay [3] it was > 10 µM; in assay [4], > 10 µM; in assay [5], 17.5 µM; in assay [6], > 10 µM. Moreover, the half-inhibitory concentration (IC50) in assay [7] was > 10 µM.

As to `CC1=C(C)C(=O)O[C@@H]([C@]2(C)OC(=O)[C@]34CC[C@H]5[C@@H](CC=C6CC=CC(=O)[C@@]65C)[C@@](O)(O3)[C@@H](O)C[C@H]24)C1`, the IC50 in assay [1] was > 10 µM; in assay [2] it was > 10 µM; in assay [3], > 10 µM; in assay [4], > 10 µM; in assay [5], 25.9 µM; in assay [6], > 10 µM. Further, in assay [7], the IC50 was > 10 µM.

For the compound `CC(=O)O[C@H]1C=C([C@H](C)[C@H]2CC(C)=C(C)C(=O)O2)[C@@]2(C)CC[C@H]3[C@@H](C[C@@H](O)[C@@]4(O)C[C@@H](O)CC(=O)[C@]34C)[C@@]12O`, the IC50 is > 10 µM in assay [1]; > 10 µM in assay [2]; > 10 µM in assay [3]; > 10 µM in assay [4]; > 100 µM in assay [5]; > 10 µM in assay [6]. Also, in assay [7], the half-maximal inhibitory concentration (IC50) was > 10 µM.

In the case of `CO[C@@H]1CC(=O)[C@]2(C)[C@H]3CC[C@@]4(C)[C@@](O)([C@@H]3C[C@H]3O[C@]32C1)[C@@H](OC(C)=O)[C@@H]1O[C@@]14[C@H](C)[C@H]1CC(C)=C(C)C(=O)O1`, the IC50 in assay [1] was 2.12 µM; in assay [2], 2.2 µM; in assay [3] it was > 10 µM; in assay [4] it was > 10 µM; in assay [5] it was 3.51 µM; in assay [6], 1.17 µM. The IC50 in assay [7] was > 10 µM.

For `CO[C@]12CC=CC(=O)[C@]1(C)[C@H]1CC[C@@]3(C)[C@](O)([C@@H](OC(C)=O)C[C@@]3(O)[C@H](C)[C@H]3CC(C)=C(C)C(=O)O3)[C@@H]1C[C@H]2O`, the 50% inhibitory concentration (IC50) is > 10 µM in assay [1]; > 10 µM in assay [2]; > 10 µM in assay [3]; > 10 µM in assay [4]; 3.53 µM in assay [5]; > 10 µM in assay [6]. Moreover, in assay [7], the IC50 was > 10 µM.

As to `CO[C@H]1C=C([C@H](C)[C@H]2CC(C)=C(C)C(=O)O2)[C@@]2(C)CC[C@H]3[C@@H](C[C@@H](O)[C@@]4(O)CC=CC(=O)[C@]34C)[C@@]12O`, the IC50 in assay [1] was > 10 µM; in assay [2], > 10 µM; in assay [3], > 10 µM; in assay [4], > 10 µM; in assay [5] it was 11.4 µM; in assay [6], > 10 µM. Further, the IC50 in assay [7] was > 10 µM.

Turning to `CC1=C(C)C(=O)O[C@@H]([C@@H](C)C2=C[C@@H]3O[C@@H](C)O[C@@]34[C@@H]3C[C@@H](O)[C@@]5(O)CC=CC(=O)[C@]5(C)[C@H]3CC[C@]24C)C1`, the 50% inhibitory concentration (IC50) in assay [1] is > 10 µM; in assay [2] it was > 10 µM; in assay [3] it was > 10 µM; in assay [4], > 10 µM; in assay [5], 11.2 µM; in assay [6] it was > 10 µM. The half-maximal inhibitory concentration (IC50) in assay [7] was > 10 µM.

Take `O=c1[nH]cc(F)c(=O)[nH]1` [FLUOROURACIL]: the IC50 in assay [1] was 5.64 µM; in assay [2], > 10 µM; in assay [3] it was 2.73 µM; in assay [4] it was 8.83 µM; in assay [6], 3.83 µM; in assay [7] it was 1.91 µM.
